Measurements from ChEMBL document CHEMBL4316599, “Synthesis, in vitro and in vivo biological evaluation of substituted 3-(5-imidazo[2,1-b]thiazolylmethylene)-2-indolinones as new potent anticancer agents” (Eur J Med Chem, 2019).

system: CNS carcinoma cell; assay: Cytotoxicity against human CNS cancer cells after 48 hrs by SRB assay; assay type: functional; conditions: not given
Summary of the method: (§1)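 NCI-60 screen: single-dose pass at 10^-5 M, then a five-concentration assay from 10^-9 to 10^-4 M (highest 100 μM). Exposure was 48 h under standard NCI protocols. GI50, TGI and LC50 were derived per cell line and averaged by subpanel. Repeated tests are the mean of two experiments.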

| Compound | GI50 [µM] | TGI [µM] |
| --- | --- | --- |
| COc1cc2c(c(OC)c1OC)/C(=C\c1c(OC)nc3sc(C)cn13)C(=O)N2 | 7.79 | 33.6 |
| COc1ccc2c(c1)/C(=C/c1c(-c3ccncc3)nc3sccn13)C(=O)N2C | 0.38 | 63.1 |
| COc1cc2c(cc1C)NC(=O)/C2=C/c1c(OC)nc2sc(C)cn12 | 5.7 | 20.4 |
| COc1nc2sc(C)cn2c1C=C1C(=O)N(C)c2ccccc21 | 9.82 | 42.4 |
| COc1ccc2c(c1)/C(=C\c1c(OC)nc3sc(C)cn13)C(=O)N2 | 0.43 | 33.6 |

same assay, conditions: read-out: LC50 (the source's name)

| Compound | CC50 [µM] |
| --- | --- |
| COc1cc2c(c(OC)c1OC)/C(=C\c1c(OC)nc3sc(C)cn13)C(=O)N2 | 81.4 |
| COc1cc2c(cc1C)NC(=O)/C2=C/c1c(OC)nc2sc(C)cn12 | 68.3 |
| COc1nc2sc(C)cn2c1C=C1C(=O)N(C)c2ccccc21 | 97.3 |
| COc1ccc2c(c1)/C(=C\c1c(OC)nc3sc(C)cn13)C(=O)N2 | 85.4 |

system: Melanoma cell line; assay: Cytotoxicity against human melanoma cells after 48 hrs by SRB assay; assay type: functional; conditions: not given; summary of the method: as §1

| Compound | GI50 [µM] | TGI [µM] |
| --- | --- | --- |
| COc1cc2c(c(OC)c1OC)/C(=C\c1c(OC)nc3sc(C)cn13)C(=O)N2 | 7.86 | 65.7 |
| COc1ccc2c(c1)/C(=C/c1c(-c3ccncc3)nc3sccn13)C(=O)N2C | 5.97 | 85.3 |
| COc1cc2c(cc1C)NC(=O)/C2=C/c1c(OC)nc2sc(C)cn12 | 31.5 | 91.7 |
| COc1nc2sc(C)cn2c1C=C1C(=O)N(C)c2ccccc21 | 8.08 | 34.2 |
| COc1ccc2c(c1)/C(=C\c1c(OC)nc3sc(C)cn13)C(=O)N2 | 3.46 | 67.7 |

same assay, conditions: read-out: LC50 (the source's name)

| Compound | CC50 [µM] |
| --- | --- |
| COc1cc2c(c(OC)c1OC)/C(=C\c1c(OC)nc3sc(C)cn13)C(=O)N2 | 95.6 |
| COc1nc2sc(C)cn2c1C=C1C(=O)N(C)c2ccccc21 | 93.4 |

system: Leukemia cell; assay: Cytotoxicity against human leukemia cells after 48 hrs by SRB assay; assay type: functional; conditions: not given; summary of the method: as §1

| Compound | GI50 [µM] | LC50 [µM] | TGI [µM] |
| --- | --- | --- | --- |
| COc1cc2c(c(OC)c1OC)/C(=C\c1c(OC)nc3sc(C)cn13)C(=O)N2 | 5.73 |  |  |
| COc1ccc2c(c1)/C(=C/c1c(-c3ccncc3)nc3sccn13)C(=O)N2C | 0.35 | 96.1 | 81.8 |
| COc1nc2sc(C)cn2c1C=C1C(=O)N(C)c2ccccc21 | 4.35 |  | 74.2 |
| COc1ccc2c(c1)/C(=C\c1c(OC)nc3sc(C)cn13)C(=O)N2 | 0.43 |  |  |

system: NSCLC; assay: Cytotoxicity against human NSCLC cells after 48 hrs by SRB assay; assay type: functional; conditions: not given; summary of the method: as §1

| Compound | GI50 [µM] | LC50 [µM] | TGI [µM] |
| --- | --- | --- | --- |
| COc1cc2c(c(OC)c1OC)/C(=C\c1c(OC)nc3sc(C)cn13)C(=O)N2 | 9.26 | 99.4 | 58.8 |
| COc1ccc2c(c1)/C(=C/c1c(-c3ccncc3)nc3sccn13)C(=O)N2C | 0.55 |  | 82.4 |
| COc1cc2c(cc1C)NC(=O)/C2=C/c1c(OC)nc2sc(C)cn12 | 5.25 | 98 | 74.9 |
| COc1nc2sc(C)cn2c1C=C1C(=O)N(C)c2ccccc21 | 9.5 | 95.1 | 73.2 |
| COc1ccc2c(c1)/C(=C\c1c(OC)nc3sc(C)cn13)C(=O)N2 | 1.49 | 88.9 | 58.6 |

system: not listed separately; assay: Cytotoxicity against human COLON cells after 48 hrs by SRB assay; assay type: functional; conditions: not given; summary of the method: as §1

| Compound | GI50 [µM] | TGI [µM] |
| --- | --- | --- |
| COc1cc2c(c(OC)c1OC)/C(=C\c1c(OC)nc3sc(C)cn13)C(=O)N2 | 6.89 | 69.9 |
| COc1ccc2c(c1)/C(=C/c1c(-c3ccncc3)nc3sccn13)C(=O)N2C | 0.34 | 78.8 |
| COc1cc2c(cc1C)NC(=O)/C2=C/c1c(OC)nc2sc(C)cn12 | 42.9 | 91.7 |
| COc1nc2sc(C)cn2c1C=C1C(=O)N(C)c2ccccc21 | 4.05 | 36.3 |
| COc1ccc2c(c1)/C(=C\c1c(OC)nc3sc(C)cn13)C(=O)N2 | 0.32 | 35.7 |

same assay, conditions: read-out: LC50 (the source's name)

| Compound | CC50 [µM] |
| --- | --- |
| COc1cc2c(c(OC)c1OC)/C(=C\c1c(OC)nc3sc(C)cn13)C(=O)N2 | 97.2 |
| COc1ccc2c(c1)/C(=C/c1c(-c3ccncc3)nc3sccn13)C(=O)N2C | 93 |
| COc1nc2sc(C)cn2c1C=C1C(=O)N(C)c2ccccc21 | 91.1 |
| COc1ccc2c(c1)/C(=C\c1c(OC)nc3sc(C)cn13)C(=O)N2 | 79.2 |

system: Ovarian carcinoma cell; assay: Cytotoxicity against human ovarian cancer cells after 48 hrs by SRB assay; assay type: functional; conditions: not given; summary of the method: as §1

| Compound | GI50 [µM] | LC50 (50% lethal concentration) [µM] | TGI [µM] |
| --- | --- | --- | --- |
| COc1cc2c(c(OC)c1OC)/C(=C\c1c(OC)nc3sc(C)cn13)C(=O)N2 | 13.8 | 93 | 63.2 |
| COc1ccc2c(c1)/C(=C/c1c(-c3ccncc3)nc3sccn13)C(=O)N2C | 1.14 | 93.2 | 62.4 |
| COc1cc2c(cc1C)NC(=O)/C2=C/c1c(OC)nc2sc(C)cn12 | 7.22 | 91.4 | 47.1 |
| COc1nc2sc(C)cn2c1C=C1C(=O)N(C)c2ccccc21 | 10.5 | 92.8 | 67 |
| COc1ccc2c(c1)/C(=C\c1c(OC)nc3sc(C)cn13)C(=O)N2 | 1.32 | 87.6 | 42.6 |

system: Renal cancer cell line; assay: Cytotoxicity against human renal cancer cells after 48 hrs by SRB assay; assay type: functional; conditions: not given; summary of the method: as §1

| Compound | GI50 [µM] | LC50 (50% lethal concentration) [µM] | TGI [µM] |
| --- | --- | --- | --- |
| COc1cc2c(c(OC)c1OC)/C(=C\c1c(OC)nc3sc(C)cn13)C(=O)N2 | 9.36 | 98.2 | 45 |
| COc1ccc2c(c1)/C(=C/c1c(-c3ccncc3)nc3sccn13)C(=O)N2C | 0.5 |  | 65.5 |
| COc1cc2c(cc1C)NC(=O)/C2=C/c1c(OC)nc2sc(C)cn12 | 5.81 | 90.6 | 58.9 |
| COc1nc2sc(C)cn2c1C=C1C(=O)N(C)c2ccccc21 | 13.1 |  | 70.5 |
| COc1ccc2c(c1)/C(=C\c1c(OC)nc3sc(C)cn13)C(=O)N2 | 0.65 |  | 61.8 |

system: Prostatic carcinoma cell; assay: Cytotoxicity against human prostate cancer cells after 48 hrs by SRB assay; assay type: functional; conditions: not given; summary of the method: as §1

| Compound | GI50 [µM] | TGI [µM] |
| --- | --- | --- |
| COc1cc2c(c(OC)c1OC)/C(=C\c1c(OC)nc3sc(C)cn13)C(=O)N2 | 11.3 |  |
| COc1ccc2c(c1)/C(=C/c1c(-c3ccncc3)nc3sccn13)C(=O)N2C | 0.39 | 68.8 |
| COc1cc2c(cc1C)NC(=O)/C2=C/c1c(OC)nc2sc(C)cn12 | 18.8 |  |
| COc1nc2sc(C)cn2c1C=C1C(=O)N(C)c2ccccc21 | 12.6 | 66.7 |
| COc1ccc2c(c1)/C(=C\c1c(OC)nc3sc(C)cn13)C(=O)N2 | 0.38 | 52.8 |

system: Breast carcinoma cell; assay: Cytotoxicity against human breast cancer cells after 48 hrs by SRB assay; assay type: functional; conditions: not given; summary of the method: as §1

| Compound | GI50 [µM] | LC50 (concentration killing 50% of cells) [µM] | TGI [µM] |
| --- | --- | --- | --- |
| COc1cc2c(c(OC)c1OC)/C(=C\c1c(OC)nc3sc(C)cn13)C(=O)N2 | 5.37 | 99.3 | 29.2 |
| COc1ccc2c(c1)/C(=C/c1c(-c3ccncc3)nc3sccn13)C(=O)N2C | 0.44 |  | 80.1 |
| COc1cc2c(cc1C)NC(=O)/C2=C/c1c(OC)nc2sc(C)cn12 | 4.57 | 91.4 | 50.9 |
| COc1nc2sc(C)cn2c1C=C1C(=O)N(C)c2ccccc21 | 4.82 |  | 58.2 |
| COc1ccc2c(c1)/C(=C\c1c(OC)nc3sc(C)cn13)C(=O)N2 | 0.87 |  | 61.3 |
